# An excerpt weighted towards active compounds, which were near 2.9% of everything screened.
# SENP1 FRET inh: blocks the human SENP1 SUMO protease catalytic domain; Q9P0U3; recombinant SENP1 catalytic domain, CyPet-SUMO1-YPet FRET cleavage; inhibition, % at 10 µM; 360,000 compounds, 0.21% hits;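 active means inhibition at least 30% at 10 µM, raw YFP signal under a set limit, fluorescence ratio 0.5 to 1.5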
#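 System: Recombinant human SENP1 catalytic domain, His6-tagged | Incubation: Enzyme reaction for 50 min at room temperature, dark | Medium: Tris pH 8 with BME, BSA, NP40 and catalase | Also added: 25 nM SUMO1 FRET substrate | Compound: 10 µM single point, 0.5% DMSO | Measured by: FRET fluorescence in CFP and YFP emission channels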
# SENP8 block-1: SENP8 protease inhibition; Q96LD8; purified SENP8, Z-RLRGG-aminoluciferin cleavage, luminescence; inhibition, % at 10 µM; 330,000 compounds, 1.2% hits; AID 2540; in the data active means inhibition above about 50%
# Target sequence (Q96LD8 whole entry, looked up): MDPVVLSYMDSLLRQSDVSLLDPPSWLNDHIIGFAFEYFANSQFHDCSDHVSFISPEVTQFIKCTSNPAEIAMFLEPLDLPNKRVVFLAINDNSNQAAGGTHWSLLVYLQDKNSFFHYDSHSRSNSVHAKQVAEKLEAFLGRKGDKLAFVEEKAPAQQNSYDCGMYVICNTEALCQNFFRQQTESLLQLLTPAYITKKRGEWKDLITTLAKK
# HSP90 inh: blocks HSP90-mediated luciferase refolding in reticulocyte lysate | Rabbit reticulocyte lysate, luciferase refolding luminescence, 3 h | inhibition, % at 5.6 µM | 290,000 compounds, 0.91% hits | AID 1789;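 active means inhibition above the screen-wide mean plus 3 SD, computed separately per campaign, cut at about 16% in these data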;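 further: inhibitors lower the luminescence because luciferase stays unfolded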
# SENP8 block-2: inhibitors of human SENP8 protease; Q96LD8; recombinant SENP8, Nedd8 substrate fluorescence; inhibition, % at 20 µM; 360,000 compounds, 0.64% hits; AID 602440; in the data active means inhibition mostly above about 40%, no sharp cut-off; inactive means mostly below about 27%
# SENP7 inh: SENP7 protease inhibition. AID 434973. recombinant SENP7, Z-RLRGG-aminoluciferin luminescence, 40 min. 330,000 compounds, 1.5% hits. inhibition, % at 5 µM. Q9BQF6;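 active means inhibition above about 50% at the single test dose, limit read from the data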
# SENP6 block: inhibitors of human SENP6 protease. 330,000 compounds, 1.8% hits. Recombinant SENP6 catalytic domain, aminoluciferin luminescence. inhibition, % at 10 µM;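 active means inhibition above about 50% at the single tested dose, limit read from the data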
# Target sequence (Q9GZR1 628-1112 limits assumed): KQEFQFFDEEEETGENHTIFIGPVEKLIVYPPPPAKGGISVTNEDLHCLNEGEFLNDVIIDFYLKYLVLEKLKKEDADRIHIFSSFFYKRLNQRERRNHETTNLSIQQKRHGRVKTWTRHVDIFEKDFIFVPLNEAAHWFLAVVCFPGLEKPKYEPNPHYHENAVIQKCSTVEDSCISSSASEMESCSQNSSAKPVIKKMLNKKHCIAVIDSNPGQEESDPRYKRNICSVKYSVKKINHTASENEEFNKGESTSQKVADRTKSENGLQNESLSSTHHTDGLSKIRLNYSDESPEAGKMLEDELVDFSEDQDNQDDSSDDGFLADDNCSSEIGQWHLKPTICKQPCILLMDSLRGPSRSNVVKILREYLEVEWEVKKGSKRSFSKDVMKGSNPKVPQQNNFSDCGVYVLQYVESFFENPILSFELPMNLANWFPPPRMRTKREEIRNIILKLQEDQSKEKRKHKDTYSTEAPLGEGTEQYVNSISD
# SENP8 confirm: confirmation of human SENP8 protease inhibitors | shares compounds with SENP7 inh | Recombinant SENP8, Z-RLRGG-aminoluciferin luminescence, 60 min | inhibition, % at 12.5 µM | 6,200 compounds, 40% hits;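 active means mean inhibition across replicates above about 50%, limit read from the data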
# SENP6 confirm: human SENP6 inhibition, confirmed; shares compounds with SENP7 inh; recombinant SENP6, Z-RLRGG-aminoluciferin luminescence; inhibition, % at 12.5 µM; 6,200 compounds, 58% hits
# SENP7 conf: confirmation of human SENP7 protease inhibitors; shares compounds with SENP7 inh; recombinant SENP7, Z-RLRGG-aminoluciferin luminescence, 40 min; inhibition, % at 12.5 µM; 6,200 compounds, 69% hits; AID 488917
# Casp3 SENP sel: inhibits human caspase-3 in SENP selectivity test | AID 488918 | inhibition, % at 12.5 µM | 6,200 compounds, 60% hits | purified caspase-3, Z-DEVD-aminoluciferin luminescence, 60 min | shares compounds with SENP7 inh;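 active means mean inhibition above about 50%, limit read from the data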
# Luc interf: interferes with luciferase luminescence in SENP counter-screen | shares compounds with SENP7 inh | 6,200 compounds, 39% hits | inhibition, % at 12.5 µM | Pre-incubated SENP8/Z-RLRGG-aminoluciferin, luciferase luminescence interference;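 active means mean inhibition above about 50% when retested at one dose, limit read from the data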
# Numbers stand for hits; n = inactive; x = no result shown.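 How the source made its calls, unless noted: active means mean inhibition above about 50% in the one-dose retest (limit read from the data); inactive means the rest.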
SMILES,SENP1 FRET inh,SENP8 block-1,HSP90 inh,SENP8 block-2,SENP7 inh,SENP6 block,SENP8 confirm,SENP6 confirm,SENP7 conf,Casp3 SENP sel,Luc interf
O=C(N/N=C/c1ccccc1Cl)c1n[nH]c2c1CCCC2,n,86,20,n,98,69,n,n,n,n,n
CCOc1ccccc1NC(=O)C1CCN(S(=O)(=O)c2ccc(OC)c(OC)c2)CC1,n,n,n,n,71,n,n,n,n,n,n
O=C1CCC(c2ccc3ccccc3c2)O1 (centres undefined),n,x,x,n,x,x,x,x,x,x,x
Cc1csc(SC(C)C(=O)NCC2CCCO2)n1 (centres undefined),n,n,x,n,n,n,x,x,x,x,x
COc1ccc(C(=O)Nc2ccc(N3CCOCC3)cc2)cc1OC,n,81.9,n,n,88.9,89.2,57.8,85.8,96.9,95.1,n
Cc1cc(C(=O)Nc2nc3ccc(Cl)cc3s2)nn1C,n,n,n,n,n,n,x,x,x,x,x
Cn1sc(NC(=O)c2ccc(Cl)cc2)nc1=O,n,67,n,n,81,n,n,n,69,53,52
COc1cc(SC)ccc1C(=O)Nc1cccc(C)n1,n,n,n,n,n,n,x,x,x,x,x
O=C(Cn1nc2ccccc2n1)N/N=C/c1cc(Cl)cc([N+](=O)[O-])c1O,n,x,n,n,x,x,x,x,x,x,x
COc1ccc(/C=C/C(=O)NC(=S)NNC(=O)c2cc(OC)c(OC)c(OC)c2)cc1OC,n,n,n,n,n,n,x,x,x,x,x
CCn1nccc1C(=O)Nc1ccc(Cl)cn1,n,n,n,n,63,74,n,n,80,n,64
Cc1ccc(CN2CC(C(=O)Nc3cc(C)ccn3)CC2=O)cc1 (centres undefined),n,n,x,n,n,n,x,x,x,x,x
Cc1cc(C)nc(NC(=O)Nc2ccc3c(c2)OCO3)c1,n,n,n,n,n,n,x,x,x,x,x
CN(CC(=O)NCC(=O)Nc1ccc(F)c(F)c1F)C1CCS(=O)(=O)C1 (centres undefined),n,n,x,n,n,n,x,x,x,x,x
CCCC(=O)Nc1ccc(-c2nc3cc(C)ccc3o2)cc1,n,n,n,n,71,71,n,50,74,n,n
CCOc1ccc(/C=N/Nc2ccccn2)cc1,n,91,n,n,95,84,63,94,102,65,n
N/C(=N\OC(=O)CCC1CCCC1)c1ccccc1,n,n,n,n,n,69,72,71,89,83,53
CC1CCc2nc3sc4c(c3c(N)c2C1)CCCC4 (centres undefined),n,n,n,n,n,n,x,x,x,x,x
NNC(=O)c1ccc(Cn2cccn2)o1,n,n,n,n,n,n,x,x,x,x,x
Cc1noc(C)c1S(=O)(=O)Nc1ccc2c(c1)CC(=O)N([C@H](C)CO)C[C@H](C)[C@H](CN(C)S(=O)(=O)c1ccc(F)cc1)O2,n,n,x,n,n,n,x,x,x,x,x
COC(=O)N/N=C1\CCCc2ccccc21,n,n,n,n,n,n,x,x,x,x,x
Cc1nc2ccc(-c3nc4ccccc4o3)cc2[nH]1,n,n,n,n,62,n,63,59,84,60,64
CCOc1cccc(C(=O)Nc2ccc(N(CC)CC)cc2)c1,n,n,n,n,n,n,x,x,x,x,x
O=C1OC(c2ccccc2)=C/C1=C/c1cccs1,n,n,n,n,57,59,n,n,n,n,n
CCc1ccc(C2=NN(C(C)=O)C(c3ccco3)C2)cc1 (centres undefined),n,83,n,n,81,82,92,92,99,90,92
SMILES,SENP1 FRET inh,SENP8 block-1,HSP90 inh,SENP8 block-2,SENP7 inh,SENP6 block,SENP8 confirm,SENP6 confirm,SENP7 conf,Casp3 SENP sel,Luc interf
O=[N+]([O-])c1ccccc1S(=O)(=O)N1CCN(S(=O)(=O)c2ccc3c(c2)OCCO3)CC1,n,n,x,n,n,n,x,x,x,x,x
CC(OC(=O)C1CCN(S(=O)(=O)c2ccc(C(C)(C)C)cc2)CC1)C(=O)N(C)C1CCCCC1 (centres undefined),n,x,x,n,x,x,x,x,x,x,x
O=[N+]([O-])c1c(Nc2ccccc2O)cc(N2CCOCC2)c2nonc12,n,n,n,n,n,n,x,x,x,x,x
NC(=O)c1ccsc1NC(=O)c1ccc([N+](=O)[O-])o1,n,n,x,n,n,n,x,x,x,x,x
O=C(CCCOc1ccccc1)N1CCN(S(=O)(=O)c2ccccc2)CC1,n,n,x,n,n,n,x,x,x,x,x
S=C(Nc1ccccn1)c1ccccn1,n,68,n,n,84,n,53,76,94,86,n
O=C(NC(=S)Nc1ccc(S(=O)(=O)Nc2nccs2)cc1)c1ccccc1,n,n,n,n,n,64,60,59,80,61,61
CCOc1cc(/C=N/Nc2ccc(S(=O)(=O)Nc3ccccc3C(=O)O)cc2[N+](=O)[O-])cc(Cl)c1O,n,x,x,n,x,x,x,x,x,x,x
COc1ccc(CCNC(=O)C(=O)NCC2OCCN2S(=O)(=O)c2cc(F)ccc2F)cc1OC (centres undefined),n,n,n,n,n,n,x,x,x,x,x
Cc1ccc(NC(=O)CN(C)C(=O)COC(=O)C2=COCCO2)cc1,n,n,x,n,n,n,x,x,x,x,x
Cc1cc(N2CCN(C(C(=O)NC3CCCC3)c3ccc(F)cc3)CC2)c2ccccc2n1 (centres undefined),n,x,x,n,x,x,x,x,x,x,x
Cc1ccc2nc(-c3cccc(NC(=O)c4ccco4)c3)[nH]c2c1,n,87,n,n,95,92,n,93,101,89,92
CCOC(=O)CNC(=O)CSc1ncnc2c1cnn2-c1ccccc1,n,n,n,n,n,n,x,x,x,x,x
Cc1ccc(C(=O)OCC(=O)Nc2sc3c(c2C#N)CCC3)cc1,n,n,n,n,n,n,x,x,x,x,x
CCc1nc2ccc(C(=O)NCCc3ccccn3)cn2c1N(CC)Cc1cccc(Br)c1,n,x,x,n,x,x,x,x,x,x,x
Cc1ccc(S(=O)(=O)Nc2ccc3nc(C)sc3c2)cc1,n,n,n,n,n,n,x,x,x,x,x
COc1ccc(NC(=O)Nc2ccc3c(c2)CC(=O)N([C@H](C)CO)C[C@H](C)[C@H](CN(C)Cc2ccc(C(=O)O)cc2)O3)cc1,n,n,x,n,n,n,x,x,x,x,x
CCCC(=O)Nc1ccc2oc(-c3ccc(OC)c(Br)c3)nc2c1,n,n,n,n,51,n,n,n,n,n,n
COc1ccc(OC)c2c(C)cc(N3CCN(C(=O)c4ccc(Cl)cc4)CC3)nc12,n,n,n,n,n,69,n,n,n,n,n
COC(=O)c1sc(-c2ccc(Cl)cc2)cc1N,n,63.3,n,n,67.5,81.3,53.6,68.8,91.4,n,n

# Screens (PubChem BioAssay)
